Measurements taken from ChEMBL document CHEMBL1123812, “Pyrroloisoquinoline antidepressants. 2. In-depth exploration of structure-activity relationships” (J Med Chem, 1987).
Activity calls are given as the source filed them.

How the values were obtained:
Mus musculus [1] = assay: Ability to antagonise intraperitoneal administration; weakly active (>=10% and <=30% antagonism) at 30 mg/kg is represented as >30; assay type: functional; conditions: ip
Procedure, shortened: (§1)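 Nonfasted male Swiss Webster mice, 18–24 g, ten per dose level and in saline controls. Test compound given ip 30 min before tetrabenazine 32 mg/kg ip; dose expressed as free base. Motor activity and ptosis scored. Control response ≤90% corrected by Abbott's formula.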

Mus musculus [2] = species: Mus musculus; assay: Antagonism of tetrabenazine (TBZ)-induced depression measured in mice by motor activity; assay type: functional; conditions: Mus musculus; read-out: ED50; procedure, shortened: as §1
Mus musculus [3] = species: Mus musculus; assay: Gross behavioral effects ascertained in mice; W/C indicates weak stimulant or depressant activity of little significance/ overt convulsant; assay type: functional, organism-based
Procedure, shortened: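 Male Swiss Webster albino mice, 18–24 g, three per dose, given ip 1, 3, 10, 30, 100 and 300 mg/kg. Gross behaviour observed and held 4 days. Estimated LD50 range from lethality count on day 4. Scored as weak stimulant/depressant, significant stimulant, significant depressant or overt convulsant.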

[4] = target: Sodium-dependent dopamine transporter (Rattus norvegicus) (UniProt P23977); assay: Ability to inhibit the uptake of [3H]dopamine (DA) 0.1 uM concentration at rat brain synaptosomes; assay type: functional, subcellular
Procedure, shortened: (§2)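 Male Wistar rat brain synaptosomes (P2 fraction): hypothalamus for NE, striatum for DA, cerebral cortex for 5-HT. Buffer is Tris- or HEPES-buffered salt medium with glucose, ascorbate and nialamide, pH 7.4 at 37 °C. Preincubated 10 min at 37 °C with compound. Uptake started with [3H]NE 100–300 nM, [3H]DA 50–300 nM or [3H]5-HT 100–200 nM, incubated 3 min (DA) or 6–10 min (NE, 5-HT). Blanks held on ice. Filtered, counted by scintillation.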

[5] = target: Sodium-dependent serotonin transporter (Rattus norvegicus) (UniProt P31652); assay: Ability to inhibit the uptake of [3H]- serotonin(5-HT) 0.1 uM concentration at rat brain synaptosomes; assay type: functional, subcellular; procedure, shortened: as §2
[6] = target: Norepinephrine transporter (Rattus norvegicus, UniProt Q9WTR4); assay: Inhibition of uptake of tritiated norepinephrine (NE) in rat synaptosomes; assay type: subcellular, Brain
D(2) dopamine receptor = D(2) dopamine receptor (Rattus norvegicus, UniProt P61169); assay: Binding affinity towards Dopamine receptor D2
[7] = target: Serotonin 1 (5-HT1) receptor (Rattus norvegicus, UniProt P28564+P30940+P19327+P28565); assay: Binding affinity towards serotonin S1 receptor; assay type: protein assay
Procedure, shortened: (§3)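 Rat brain crude synaptic membranes in 20 mM NaHEPES pH 7.5. Ligands: α1 cortex […] 0.4 nM, nonspecific with (-)-NE 100 μM, 30 min at 25 °C. […] D2 striatum [3H]spiperone 0.05 nM with (+)-butaclamol 1 μM, 45 min at 37 °C. S1 cortex [3H]5-HT 1 nM plus glutathione and MgCl2, with 5-HT 10 μM, 20 min at 37 °C. […] Samples filtered on GF/B and counted.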

[8] = target: T1, Adrenergic receptor alpha-2 (Rattus norvegicus, UniProt P22086+P19328+P22909); assay: Binding affinity towards alpha-2 adrenergic receptor; assay type: protein assay
T1 sequence (P22086 whole entry): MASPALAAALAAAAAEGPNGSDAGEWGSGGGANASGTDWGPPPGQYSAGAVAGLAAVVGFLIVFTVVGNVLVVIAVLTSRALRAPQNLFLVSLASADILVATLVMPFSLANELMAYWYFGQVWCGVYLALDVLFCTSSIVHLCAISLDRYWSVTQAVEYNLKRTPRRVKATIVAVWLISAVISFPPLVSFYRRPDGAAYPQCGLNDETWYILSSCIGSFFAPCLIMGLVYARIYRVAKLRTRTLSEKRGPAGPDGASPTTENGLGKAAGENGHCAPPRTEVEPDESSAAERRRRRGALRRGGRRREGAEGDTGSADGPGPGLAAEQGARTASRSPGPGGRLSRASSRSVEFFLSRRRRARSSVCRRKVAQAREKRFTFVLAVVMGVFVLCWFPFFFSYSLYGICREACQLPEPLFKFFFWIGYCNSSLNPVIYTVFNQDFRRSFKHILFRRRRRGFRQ
T1 sequence (P19328 whole entry): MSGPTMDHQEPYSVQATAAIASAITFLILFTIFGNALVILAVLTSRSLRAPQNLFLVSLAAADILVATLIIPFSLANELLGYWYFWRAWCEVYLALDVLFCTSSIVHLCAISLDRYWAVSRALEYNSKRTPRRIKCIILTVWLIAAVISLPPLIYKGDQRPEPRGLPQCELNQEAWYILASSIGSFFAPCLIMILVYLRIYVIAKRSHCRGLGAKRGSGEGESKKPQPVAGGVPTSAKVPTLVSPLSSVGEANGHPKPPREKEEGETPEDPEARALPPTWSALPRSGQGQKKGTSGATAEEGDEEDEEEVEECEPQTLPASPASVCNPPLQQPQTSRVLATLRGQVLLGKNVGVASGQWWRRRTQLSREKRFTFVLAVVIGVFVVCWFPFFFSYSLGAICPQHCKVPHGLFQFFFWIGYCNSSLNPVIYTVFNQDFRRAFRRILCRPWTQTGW
T1 sequence (P22909 whole entry): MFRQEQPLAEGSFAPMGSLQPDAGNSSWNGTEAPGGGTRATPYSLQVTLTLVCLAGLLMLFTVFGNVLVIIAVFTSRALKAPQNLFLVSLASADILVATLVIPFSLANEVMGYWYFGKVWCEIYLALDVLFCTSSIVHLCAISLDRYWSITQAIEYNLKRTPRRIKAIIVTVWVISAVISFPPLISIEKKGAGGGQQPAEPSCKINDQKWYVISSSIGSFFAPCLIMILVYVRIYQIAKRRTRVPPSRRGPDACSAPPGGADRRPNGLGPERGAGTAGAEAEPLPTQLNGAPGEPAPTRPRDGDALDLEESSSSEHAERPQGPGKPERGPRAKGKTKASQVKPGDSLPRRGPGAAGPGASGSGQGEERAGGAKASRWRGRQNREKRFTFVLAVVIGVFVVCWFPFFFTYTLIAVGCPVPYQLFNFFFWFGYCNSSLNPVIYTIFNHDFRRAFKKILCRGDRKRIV

[9] = target: D(1A) dopamine receptor (Rattus norvegicus) (UniProt P18901); assay: Binding affinity towards Dopamine receptor D1 at 1.0 uM concentration; procedure, shortened: as §3
Rattus norvegicus = species: Rattus norvegicus; assay: Inhibition of GABA uptake at 1 uM concentration.; assay type: functional
Mus musculus [10] = species: Mus musculus; assay: Gross behavioral effects ascertained in mice; W indicates weak stimulant or depressant activity of little significance.; assay type: functional, organism-based
Procedure, shortened: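 Male Swiss Webster mice, 18–24 g, three per dose, given ip doses of 1, 3, 10, 30, 100 and 300 mg/kg. Observed for gross behavior and held for 4 days. Scored as weak (W), stimulant (S), depressant (D) or convulsant (C).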

[11] = target: Muscarinic acetylcholine receptor (Rattus norvegicus) (UniProt P08482+P08483+P08485+P08911+P10980); assay: Binding affinity towards Muscarinic acetylcholine receptor at 1.0 uM concentration; assay type: protein assay
[12] = target: Adrenergic receptor alpha-2 (Rattus norvegicus) (UniProt P22086+P19328+P22909); assay: Binding affinity towards alpha-2 adrenergic receptor at 1.0 uM concentration; assay type: protein assay
Mus musculus [13] = assay: (§4) Ability to antagonise intraperitoneal dose; inactive (<10% antagonism) at 30 mgjkg is represented as I-30.; assay type: functional, organism-based; procedure, shortened: as §1
Mus musculus [14] = assay: as §4; assay type: functional, organism-based; procedure, shortened: as §1; remark: listed apart in the source
[15] = target: Norepinephrine transporter (Rattus norvegicus) (UniProt Q9WTR4); assay: Ability to inhibit the uptake of [3H]norepinephrine (NE) 0.1 uM concentration at rat brain synaptosomes; assay type: functional, subcellular; procedure, shortened: as §2
Sequence of Norepinephrine transporter (Rattus norvegicus) (Q9WTR4 as listed by the source): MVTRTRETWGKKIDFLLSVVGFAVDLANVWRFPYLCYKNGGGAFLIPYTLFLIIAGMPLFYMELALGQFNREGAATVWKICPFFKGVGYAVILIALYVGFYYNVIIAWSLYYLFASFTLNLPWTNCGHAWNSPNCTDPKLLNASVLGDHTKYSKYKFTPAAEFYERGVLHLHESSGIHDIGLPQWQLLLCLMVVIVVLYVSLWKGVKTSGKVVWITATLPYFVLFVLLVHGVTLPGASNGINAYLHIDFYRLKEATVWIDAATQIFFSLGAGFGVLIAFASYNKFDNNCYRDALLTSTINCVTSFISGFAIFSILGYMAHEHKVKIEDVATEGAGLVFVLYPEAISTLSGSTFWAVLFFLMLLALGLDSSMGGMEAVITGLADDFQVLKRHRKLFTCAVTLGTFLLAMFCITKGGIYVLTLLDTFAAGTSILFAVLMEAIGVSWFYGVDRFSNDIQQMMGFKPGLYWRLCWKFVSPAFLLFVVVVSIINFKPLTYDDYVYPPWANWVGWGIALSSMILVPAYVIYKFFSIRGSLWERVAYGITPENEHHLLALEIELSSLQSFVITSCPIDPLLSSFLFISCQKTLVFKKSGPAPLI

Sequence of Sodium-dependent dopamine transporter (Rattus norvegicus) (P23977 whole entry): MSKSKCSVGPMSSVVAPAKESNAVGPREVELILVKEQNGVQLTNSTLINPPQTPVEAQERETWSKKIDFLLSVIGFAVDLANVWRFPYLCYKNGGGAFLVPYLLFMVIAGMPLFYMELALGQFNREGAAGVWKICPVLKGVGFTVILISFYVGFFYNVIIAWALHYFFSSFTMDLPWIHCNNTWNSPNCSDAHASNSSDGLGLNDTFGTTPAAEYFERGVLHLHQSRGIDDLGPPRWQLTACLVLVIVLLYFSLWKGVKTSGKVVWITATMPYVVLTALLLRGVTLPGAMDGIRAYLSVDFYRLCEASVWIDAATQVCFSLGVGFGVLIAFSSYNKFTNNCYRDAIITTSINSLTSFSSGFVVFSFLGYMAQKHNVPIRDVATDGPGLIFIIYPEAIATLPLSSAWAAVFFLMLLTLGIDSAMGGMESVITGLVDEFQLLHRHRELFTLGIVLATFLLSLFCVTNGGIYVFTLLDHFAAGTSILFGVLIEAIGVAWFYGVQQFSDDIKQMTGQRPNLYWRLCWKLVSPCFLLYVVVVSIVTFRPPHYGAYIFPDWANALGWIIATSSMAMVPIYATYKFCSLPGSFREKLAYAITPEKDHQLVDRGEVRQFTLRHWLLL
Sequence of Sodium-dependent serotonin transporter (Rattus norvegicus) (P31652 whole entry): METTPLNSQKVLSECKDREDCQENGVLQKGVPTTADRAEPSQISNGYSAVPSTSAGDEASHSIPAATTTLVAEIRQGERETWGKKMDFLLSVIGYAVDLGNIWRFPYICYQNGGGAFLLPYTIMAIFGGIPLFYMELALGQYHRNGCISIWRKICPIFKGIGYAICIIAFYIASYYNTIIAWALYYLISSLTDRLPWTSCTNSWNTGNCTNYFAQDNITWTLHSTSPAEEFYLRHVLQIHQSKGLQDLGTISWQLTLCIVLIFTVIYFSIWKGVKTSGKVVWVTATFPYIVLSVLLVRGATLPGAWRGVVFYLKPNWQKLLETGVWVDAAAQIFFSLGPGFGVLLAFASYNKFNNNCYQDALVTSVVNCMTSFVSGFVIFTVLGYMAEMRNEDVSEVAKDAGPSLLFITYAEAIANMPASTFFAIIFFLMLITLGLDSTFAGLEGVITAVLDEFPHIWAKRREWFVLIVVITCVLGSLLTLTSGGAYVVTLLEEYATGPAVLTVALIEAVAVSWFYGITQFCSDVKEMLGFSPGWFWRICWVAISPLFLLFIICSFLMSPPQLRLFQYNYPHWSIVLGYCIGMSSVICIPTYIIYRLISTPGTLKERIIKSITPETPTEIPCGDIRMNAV
Sequence of D(1A) dopamine receptor (Rattus norvegicus) (P18901 whole entry): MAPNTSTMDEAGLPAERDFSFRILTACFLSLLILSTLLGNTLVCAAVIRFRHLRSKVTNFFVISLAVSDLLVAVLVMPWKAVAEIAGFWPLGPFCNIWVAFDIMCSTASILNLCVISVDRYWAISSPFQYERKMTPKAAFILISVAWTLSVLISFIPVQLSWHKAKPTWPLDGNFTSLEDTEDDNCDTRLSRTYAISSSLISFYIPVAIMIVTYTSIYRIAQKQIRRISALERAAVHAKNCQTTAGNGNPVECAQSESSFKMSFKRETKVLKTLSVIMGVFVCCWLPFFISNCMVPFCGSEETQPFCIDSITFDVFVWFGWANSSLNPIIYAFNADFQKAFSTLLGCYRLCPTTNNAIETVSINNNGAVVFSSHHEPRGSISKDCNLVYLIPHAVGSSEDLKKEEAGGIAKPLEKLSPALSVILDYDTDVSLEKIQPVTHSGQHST
Sequence of Norepinephrine transporter (Q9WTR4 whole entry): as the sequence (Q9WTR4 as listed by the source) above
Sequence of D(2) dopamine receptor (P61169 whole entry): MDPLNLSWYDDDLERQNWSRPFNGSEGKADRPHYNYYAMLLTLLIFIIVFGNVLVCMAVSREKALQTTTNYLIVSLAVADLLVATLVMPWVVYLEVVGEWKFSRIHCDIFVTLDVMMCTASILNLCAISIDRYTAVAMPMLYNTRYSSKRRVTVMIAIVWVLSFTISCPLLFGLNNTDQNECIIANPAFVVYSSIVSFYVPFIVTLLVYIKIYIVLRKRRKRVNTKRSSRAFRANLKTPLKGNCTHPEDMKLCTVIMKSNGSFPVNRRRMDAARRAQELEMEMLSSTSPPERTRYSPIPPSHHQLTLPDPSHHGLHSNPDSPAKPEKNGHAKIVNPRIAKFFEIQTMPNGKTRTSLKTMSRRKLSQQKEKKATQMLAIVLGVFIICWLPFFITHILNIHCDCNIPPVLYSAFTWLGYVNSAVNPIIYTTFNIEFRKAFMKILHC

SMILES	inhibition [11] [%]	inhibition [12] [%]	inhibition [4] [%]	inhibition [5] [%]	inhibition (Rattus norvegicus) [%]	behavior (Mus musculus [10])	also measured
F[C@@]1(c2ccccc2)CN2CCC[C@H]2c2ccccc21	–	–	22	-3	–	–	ED50 at 30 mg/kg (Mus musculus [1]): > 30 mg/kg; ED50 (Mus musculus [2]): > 30 mg/kg; behavior (Mus musculus [3]): Weak/Overt convulsant; Ki [6]: ~100 nM
CN(C)CCCN1c2ccccc2CCc2ccc(Cl)cc21 [CLOMIPRAMINE]	–	–	–	–	–	–	Ki (D(2) dopamine receptor): 56 nM; Ki [7]: 5000 nM; Ki [8]: 51 nM
FC(F)(F)c1cccc([C@@H]2CN3CCC[C@@H]3c3ccccc32)c1 (stereo in doubt; 37b)	1	7	–	–	16	Partial stimulant	inhibition [9]: 17%
c1ccc([C@@H]2CN3CC[C@@H]4CCCC[C@@]43c3ccccc32)cc1	–	–	33	4	–	Weak	ED50 (Mus musculus [13]): inactive; ED50 (Mus musculus [14]): inactive; inhibition [15]: 0%
Clc1ccccc1[C@@H]1CN2CCC[C@@H]2c2ccccc21 (stereo in doubt; 24b)	6	12	–	–	16	Partial stimulant	–
